Experimental data from the M2OR odorant receptor database.

What was measured:
Conditions in all cases: stereoisomer not certain
UniProt L7MU75 = target: T1, UniProt L7MU75
T1 sequence (whole entry): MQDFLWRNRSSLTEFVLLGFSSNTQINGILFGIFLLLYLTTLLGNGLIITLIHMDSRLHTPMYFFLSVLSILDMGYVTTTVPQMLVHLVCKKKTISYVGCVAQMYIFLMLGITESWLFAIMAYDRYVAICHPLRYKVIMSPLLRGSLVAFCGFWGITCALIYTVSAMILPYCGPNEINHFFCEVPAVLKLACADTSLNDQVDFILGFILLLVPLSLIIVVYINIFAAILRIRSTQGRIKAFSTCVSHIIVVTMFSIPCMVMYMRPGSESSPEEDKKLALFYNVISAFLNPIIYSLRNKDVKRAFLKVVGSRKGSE
Procedure, shortened: (§1)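 Transient luciferase assays in mammalian cell lines were common, though methods varied by source. The values come from published papers and their supplementary material, with extra details from the original authors when needed. Responsive refers to a measured signal the original authors judged statistically different from baseline, and non-responsive (inactive) to the remainder.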

UniProt L7N210 = target: T2, UniProt L7N210
T2 sequence (whole entry): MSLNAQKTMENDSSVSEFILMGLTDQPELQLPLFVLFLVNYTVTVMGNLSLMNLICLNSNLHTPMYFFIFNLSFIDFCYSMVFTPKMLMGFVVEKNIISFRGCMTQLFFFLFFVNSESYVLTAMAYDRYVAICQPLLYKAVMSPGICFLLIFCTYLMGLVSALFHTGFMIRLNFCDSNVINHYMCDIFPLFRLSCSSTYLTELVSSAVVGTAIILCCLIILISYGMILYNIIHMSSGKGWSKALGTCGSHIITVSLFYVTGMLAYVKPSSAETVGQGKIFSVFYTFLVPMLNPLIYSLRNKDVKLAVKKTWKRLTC
Procedure, shortened: as §1

UniProt Q3KPB0 = target: T3, UniProt Q3KPB0
T3 sequence (whole entry): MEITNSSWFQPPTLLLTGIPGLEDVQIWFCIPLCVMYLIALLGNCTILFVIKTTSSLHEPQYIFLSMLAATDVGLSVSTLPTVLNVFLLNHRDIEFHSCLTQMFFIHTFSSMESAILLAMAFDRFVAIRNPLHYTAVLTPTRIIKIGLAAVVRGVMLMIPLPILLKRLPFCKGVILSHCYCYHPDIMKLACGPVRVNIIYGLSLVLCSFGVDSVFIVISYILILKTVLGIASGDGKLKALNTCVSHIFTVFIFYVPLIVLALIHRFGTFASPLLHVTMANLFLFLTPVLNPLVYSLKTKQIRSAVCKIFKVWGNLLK
Procedure, shortened: as §1

UniProt Q3U0P3 = target: T4, UniProt Q3U0P3
T4 sequence (whole entry): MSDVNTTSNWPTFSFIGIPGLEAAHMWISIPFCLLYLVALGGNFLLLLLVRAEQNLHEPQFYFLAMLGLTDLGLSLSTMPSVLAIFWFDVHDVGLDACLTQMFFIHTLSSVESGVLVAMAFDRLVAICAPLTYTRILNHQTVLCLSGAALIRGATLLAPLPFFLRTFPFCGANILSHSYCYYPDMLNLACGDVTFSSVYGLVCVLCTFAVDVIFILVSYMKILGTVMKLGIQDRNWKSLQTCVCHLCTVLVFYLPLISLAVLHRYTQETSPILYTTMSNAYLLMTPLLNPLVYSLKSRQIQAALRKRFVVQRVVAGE
Procedure, shortened: as §1

UniProt Q7TQU8 = target: T5, UniProt Q7TQU8
T5 sequence (whole entry): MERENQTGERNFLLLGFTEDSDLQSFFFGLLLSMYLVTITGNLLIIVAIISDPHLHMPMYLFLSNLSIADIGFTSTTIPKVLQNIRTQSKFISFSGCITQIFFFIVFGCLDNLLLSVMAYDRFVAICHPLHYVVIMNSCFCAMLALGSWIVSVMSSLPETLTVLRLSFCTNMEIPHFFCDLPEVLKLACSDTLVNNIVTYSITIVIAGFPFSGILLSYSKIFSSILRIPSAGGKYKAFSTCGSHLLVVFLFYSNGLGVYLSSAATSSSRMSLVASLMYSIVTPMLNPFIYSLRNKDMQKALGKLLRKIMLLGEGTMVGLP
Procedure, shortened: as §1
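Note: active if original authors judged signal statistically different from baseline.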

Row | SMILES | odorant receptor agonist call (UniProt L7MU75) | odorant receptor agonist call (UniProt L7N210) | odorant receptor agonist call (UniProt Q3KPB0) | odorant receptor agonist call (UniProt Q3U0P3) | odorant receptor agonist call (UniProt Q7TQU8)
1 | CC(CC=O)CCCC(C)(C)O (stereo not given) | inactive | inactive | inactive | inactive | inactive
2 | C1CCOCC1 | inactive | inactive | inactive | inactive | inactive
3 | C=C(CC)CCCC(C)(C)O | inactive | inactive | inactive | inactive | inactive
4 | Cc1ccc2c(c1)OCC(=O)CO2 | inactive | inactive | inactive | inactive | inactive
5 | CC=CC(=O)C1=C(C)CCCC1(C)C | inactive | inactive | inactive | inactive | inactive
6 | Cc1c(C)c(C)c(C=O)c(C)c1C | inactive | active | inactive | inactive | inactive
7 | CC1CC=CCCCCCCCCCC(=O)C1 (stereo not given) | inactive | inactive | inactive | inactive | inactive
8 | CC(=O)OCc1ccc2c(c1)OCO2 | inactive | active | inactive | inactive | inactive
9 | CCCCCOC(=O)CCC | inactive | inactive | inactive | inactive | inactive
10 | OCCCCCCCCCO | inactive | inactive | inactive | inactive | inactive
11 | CCN(CC)CC | inactive | inactive | inactive | inactive | inactive
12 | COc1nccnc1C | active | inactive | inactive | inactive | inactive
13 | Cc1ccc(C(C)C)c(O)c1 | inactive | inactive | inactive | inactive | inactive
14 | CCCCCC(C=O)=Cc1ccccc1 | inactive | inactive | inactive | inactive | inactive
15 | CCCC(C)C(=O)OCC (stereo not given) | inactive | inactive | inactive | inactive | inactive
16 | CCCCCC=CCCC=O | inactive | inactive | inactive | inactive | inactive
17 | C=C1C2CCC(C2)C1(C)C (stereo not given) | inactive | inactive | inactive | inactive | inactive
18 | CC(C)CS | inactive | inactive | inactive | inactive | inactive
19 | O=C([O-])CCCCCCC(=O)[O-].[H+].[H+] | inactive | inactive | inactive | inactive | inactive
20 | Cc1ccc(C(C)C)cc1 | inactive | inactive | inactive | inactive | inactive
